{"source": "ChEMBL document CHEMBL2163291", "about": "“Synthesis of pyrazole peptidomimetics and their inhibition against A549 lung cancer cells” (Bioorg Med Chem Lett, 2012)", "key": {"[1]": {"tested_on": "A549", "test": "Induction of necrosis in human A549 cells at 80 uM after 48 hrs by LDH release assay", "assay_type": "functional, cell-based", "procedure,_shortened": "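A549 cells were treated at 80 µM, or with 0.1% DMSO or left untreated as control, for 48 h. LDH release into the cells' surroundings served as the necrosis read-out, n = 3, mean ± SE.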"}, "[2]": {"tested_on": "A549", "test": "Induction of autophagy in human A549 cells assessed as increase in LC3-2 level at 80 uM after 48 hrs by Western blot analysis relative to beta-actin", "assay_type": "functional, cell-based", "procedure,_shortened": "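A549 cells were treated at 80 µM for 48 h. LC3-II protein was detected by immunoblot and normalized to β-actin, expressed as percent of control, n = 3.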"}, "[3]": {"tested_on": "A549", "test": "Cell cycle arrest in human A549 cells assessed as accumulation at S phase at 80 uM after 48 hrs by FACS flow cytometry (reference value: 34.67 %)", "assay_type": "functional"}, "[4]": {"tested_on": "A549", "test": "Induction of apoptosis in human A549 cells assessed as chromatin condensation at 80 uM after 48 hrs by Hoechst 33258 staining-based fluorescent microscopy", "assay_type": "functional, cell-based", "procedure,_shortened": "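A549 cells were exposed to compound at 80 µM for 48 h, then stained with Hoechst 33258. Nuclei were examined by fluorescence microscopy for chromatin condensation and apoptotic bodies, against an untreated control group.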"}, "[5]": {"tested_on": "A549", "test": "Cell cycle arrest in human A549 cells assessed as accumulation at G1 phase at 80 uM after 48 hrs by FACS flow cytometry (reference value: 55.94%)", "assay_type": "functional"}, "[6]": {"tested_on": "A549", "test": "Cytotoxicity against human A549 cells assessed cell viability after 48 hrs by SRB assay", "assay_type": "functional, cell-based", "details": "for IC50: A549, 48 h", "procedure,_shortened": "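A549 cells were treated for 48 h and net growth was measured by sulforhodamine B colorimetric assay. IC50 is the concentration causing a 50% decrease in net cell growth. Test levels were 40, 60 and 80 µM.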"}, "[7]": {"tested_on": "A549", "test": "Cell cycle arrest in human A549 cells assessed as accumulation at G2 phase at 80 uM after 48 hrs by FACS flow cytometry (reference value: 9.39 %)", "assay_type": "functional"}, "[8]": {"tested_on": "A549", "test": "Cytotoxicity against human A549 cells assessed as cell viability at 40 uM after 48 hrs by SRB assay", "assay_type": "functional, cell-based", "procedure,_shortened": "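A549 cells were treated at 40, 60 or 80 µM, or left untreated (control), for 48 h. Viability was read by sulforhodamine B colorimetric assay against untreated cells, n = 3, mean ± SE.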"}}, "note": "Calls of active or inactive are those of the source. No cut-off for these calls is given here."}
{"smiles": "CCOC(=O)[C@@H](CO)NC(=O)c1cc(-c2ccccc2)nn1Cc1ccccc1", "values": [{"measurement": "Activity", "setting": "[1]", "value": "inactive"}, {"measurement": "Activity", "setting": "[2]", "value": "Active"}, {"measurement": "Activity", "setting": "[3]", "value": 34.44, "unit": "%"}, {"measurement": "Activity", "setting": "[4]", "value": "Active"}, {"measurement": "Activity", "setting": "[5]", "value": 57.48, "unit": "%"}, {"measurement": "Activity", "setting": "[6]", "value": "Dose-dependent effect"}, {"measurement": "IC50", "setting": "[6]", "value": 56.1, "unit": "µM"}, {"measurement": "Activity", "setting": "[7]", "value": 8.08, "unit": "%"}]}
{"smiles": "CCOC(=O)CNC(=O)c1cc(-c2ccc(Cl)cc2)nn1Cc1ccc(C(C)(C)C)cc1", "values": [{"measurement": "Activity", "setting": "[1]", "value": "inactive"}, {"measurement": "Activity", "setting": "[2]", "value": "Active"}, {"measurement": "Activity", "setting": "[3]", "value": 19.91, "unit": "%"}, {"measurement": "Activity", "setting": "[4]", "value": "Active"}, {"measurement": "Activity", "setting": "[5]", "value": 76.06, "unit": "%"}, {"measurement": "Activity", "setting": "[6]", "value": "Dose-dependent effect"}, {"measurement": "IC50", "setting": "[6]", "value": 63.4, "unit": "µM"}, {"measurement": "Activity", "setting": "[7]", "value": 4.04, "unit": "%"}]}
{"smiles": "CCOC(=O)CNC(=O)c1cc(-c2ccc(Cl)cc2)nn1Cc1ccccc1", "values": [{"measurement": "Activity", "setting": "[1]", "value": "inactive"}, {"measurement": "Activity", "setting": "[2]", "value": "Active"}, {"measurement": "Activity", "setting": "[3]", "value": 34.04, "unit": "%"}, {"measurement": "Activity", "setting": "[4]", "value": "Active"}, {"measurement": "Activity", "setting": "[5]", "value": 57.39, "unit": "%"}, {"measurement": "Activity", "setting": "[7]", "value": 8.57, "unit": "%"}]}
{"smiles": "CCOC(=O)[C@@H](CS)NC(=O)c1cc(-c2ccc(Cl)cc2)nn1Cc1ccccc1", "values": [{"measurement": "Activity", "setting": "[1]", "value": "inactive"}, {"measurement": "Activity", "setting": "[2]", "value": "Active"}, {"measurement": "Activity", "setting": "[3]", "value": 32.55, "unit": "%"}, {"measurement": "Activity", "setting": "[4]", "value": "Active"}, {"measurement": "Activity", "setting": "[5]", "value": 60.2, "unit": "%"}, {"measurement": "Activity", "setting": "[7]", "value": 7.25, "unit": "%"}]}
{"smiles": "CCOC(=O)[C@@H](CO)NC(=O)c1cc(-c2ccccc2)nn1Cc1ccc(C(C)(C)C)cc1", "values": [{"measurement": "Activity", "setting": "[1]", "value": "inactive"}, {"measurement": "Activity", "setting": "[2]", "value": "Active"}, {"measurement": "Activity", "setting": "[3]", "value": 21.63, "unit": "%"}, {"measurement": "Activity", "setting": "[4]", "value": "Active"}, {"measurement": "Activity", "setting": "[5]", "value": 72.31, "unit": "%"}, {"measurement": "Activity", "setting": "[6]", "value": "Dose-dependent effect"}, {"measurement": "IC50", "setting": "[6]", "value": 36.1, "unit": "µM"}, {"measurement": "Activity", "setting": "[7]", "value": 6.06, "unit": "%"}, {"measurement": "Activity", "setting": "[8]", "value": "Active"}]}
{"smiles": "CCOC(=O)[C@@H](CO)NC(=O)c1cc(-c2ccc(Cl)cc2)nn1Cc1ccccc1", "values": [{"measurement": "Activity", "setting": "[1]", "value": "inactive"}, {"measurement": "Activity", "setting": "[2]", "value": "Active"}, {"measurement": "Activity", "setting": "[3]", "value": 40.08, "unit": "%"}, {"measurement": "Activity", "setting": "[4]", "value": "Active"}, {"measurement": "Activity", "setting": "[5]", "value": 59.23, "unit": "%"}, {"measurement": "Activity", "setting": "[6]", "value": "Dose-dependent effect"}, {"measurement": "IC50", "setting": "[6]", "value": 56.8, "unit": "µM"}, {"measurement": "Activity", "setting": "[7]", "value": 0.69, "unit": "%"}]}
{"smiles": "O=c1[nH]cc(F)c(=O)[nH]1", "note": "[FLUOROURACIL]", "values": [{"measurement": "IC50", "setting": "[6]", "value": 4.21, "unit": "µM"}]}
{"smiles": "CCOC(=O)[C@@H](CO)NC(=O)c1cc(-c2ccc(Cl)cc2)nn1Cc1ccc(C(C)(C)C)cc1", "values": [{"measurement": "Activity", "setting": "[1]", "value": "inactive"}, {"measurement": "Activity", "setting": "[2]", "value": "Active"}, {"measurement": "Activity", "setting": "[3]", "value": 19.53, "unit": "%"}, {"measurement": "Activity", "setting": "[4]", "value": "Active"}, {"measurement": "Activity", "setting": "[5]", "value": 79.54, "unit": "%"}, {"measurement": "Activity", "setting": "[6]", "value": "Dose-dependent effect"}, {"measurement": "IC50", "setting": "[6]", "value": 38.8, "unit": "µM"}, {"measurement": "Activity", "setting": "[7]", "value": 0.92, "unit": "%"}, {"measurement": "Activity", "setting": "[8]", "value": "Active"}]}
